# High-throughput results deposited in PubChem BioAssay by several laboratories.
# SR-BI DiI inh – mouse SR-BI HDL lipid transfer inhibition. Q61009. ldlA[mSR-BI] CHO cells, DiI-HDL uptake fluorescence, 3 h. inhibition, % at 12.5 µM. 320,000 tested, 0.96% active. AID 488896;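 active means mean replicate inhibition of at least 70% and a set share of replicates each scoring 70 or more; inconclusive means meets just one of the two criteria; inactive means fails both criteria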;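 further: 0% = median of neutral control wells and 100% = median of positive control wells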
# Hep lipid drop – modulators of hepatic lipid droplet formation; 240,000 tested, 0.4% active; AID 1656; inhibition, % at 6.5 µM; AML12 mouse hepatocytes, oleate lipid droplets, BODIPY imaging;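 active means lipid droplet intensity inhibited by at least 50%, with more than 500 cells counted; inconclusive means wells with under 300 cells, treated as cytotoxic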
#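 material = mouse AML12 hepatocyte cell line, fixed after treatment | also added = 100 µM oleic acid challenge | doses = compound at 6.5 µM only | schedule = overnight exposure | technique = Image-based BODIPY and DAPI two-channel analysis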
# Yeast superoxide – yeast age-related superoxide inhibition as caloric restriction mimetic; S. cerevisiae aged cells, superoxide DHE fluorescence; hits give low values; superoxide response (% of plate mean), % at 10 µM; 330,000 tested, 0.18% active; AID 2690;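 active means superoxide response under a set limit, about three screen SD below normal, cut at about 65% in these data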;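 further: yeast aged for seven days with compound at 30 °C before DHE staining; 100% = average MFI of all compound-treated wells on the plate with controls excluded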
# SMARCA2 act – SMARCA2 function activation, primary screen; MG213 cells, MMTV-luciferase reporter, dexamethasone, overnight; activation, % at 9.1 µM; 370,000 tested, 1% active; in the data active means activation above about 7.8%;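 further: 0% = vehicle wells and 100% = reference activator wells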
# AHR activator – activates the human aryl hydrocarbon receptor; P35869; AHR-responsive luciferase reporter cells, luminescence; activation, % at 5 µM; 320,000 tested, 2.5% active; in the data active means activation above about 47%;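 further: 0% = vehicle wells and 100% = reference agonist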
# SR-BI DiI-HDL act – SR-BI HDL lipid transfer activation. CHO ldlA[mSR-BI] cells, DiI-HDL uptake fluorescence, 3 h; 100 = double the neutral-control signal. activation, % at 12.5 µM. 320,000 tested, 0.096% active;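 active means mean replicate activation of at least 60% and every replicate at or above 60%; inconclusive means mean or all-replicate condition met, but not both; inactive means mean below 60% and not all replicates reaching 60%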;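 further: 0% = median plate neutral-control signal and 100% = twice that signal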
#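 Material: SR-BI-overexpressing, LDLR-lacking CHO cells; schedule: compound exposure 3 h, 37 °C; reagent: DiI-labelled HDL at 10 µg/mL final; technique: bottom-read fluorescence, 550/595 nm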
# Starred values were filed as active, the others as inactive; u = inconclusive; x = no result shown; ! = repeats disagree. Only some compounds are listed: those with a hit (about 4.3% of all), similar ones and a draw of the others.
SMILES,SR-BI DiI inh,Hep lipid drop,Yeast superoxide,SMARCA2 act,AHR activator,SR-BI DiI-HDL act
Cc1nc(NC(=O)CSc2nnnn2Cc2ccccc2)sc1C,1,x,110,6,65*,-1
C/C(=N\NC(=O)CNc1cccc(C)c1)c1ccc(Br)s1,4,14,90,-1,71*,-4
CCNc1sc(C(=O)c2cccs2)c(N)c1C#N,x,24,101,0,12,x
O=C(NCc1ccco1)c1ccc(Cn2c(=O)c3ccccc3n(Cc3cccc(F)c3)c2=O)cc1,48,11,123,0,2,-48
CCOc1ccc(NC(=O)Nc2cc(-c3ccccc3)sc2C(=O)OC)cc1,19,-9,98,2,47*,-19
CSc1ccccc1NC(=O)C(=O)c1c[nH]c2ccccc12,44,-4,100,3,48*,-44
CC1=NN(C(N)=S)C(=O)C1N=Nc1cccc([N+](=O)[O-])c1 (configuration not stated),-6,13,114,0,63*,6
CCOCCCNC(=O)c1c[nH]c2ccc(OCC)cc2c1=O,1,-4,91,0,51*,-1
Cc1cc2nc(-c3ccc(SCC(=O)NC(C)C)nc3)[nH]c2cc1C,x,2,96,x,78*,x
Cc1cc(N2CCN(S(C)(=O)=O)C[C@@H]2C)ccc1N1CCN(Cc2ccccc2)[C@@H](C)C1,x,x,x,-1,x,x
Cc1c(CN(C)C)c2c(n1Cc1ccccc1)C(=O)c1ccc(Br)cc1-2,0,19,102,-2,2,0
COc1ccc(-c2nc3ncccc3o2)cc1NC(=O)c1ccco1,-3,16,84,-2,76*,3
Cc1cccc(-c2cc(C(=O)Nc3c(C)n(C)n(-c4ccccc4)c3=O)c3ccccc3n2)c1,58,-44,101,0,0,-58
Cc1noc(C)c1S(=O)(=O)N(C)C[C@@H]1OCc2cnnn2CCCC(=O)N([C@@H](C)CO)C[C@@H]1C,x,x,x,2,x,x
CCOc1ccc(NC(=O)CN2CCN(CC(=O)Nc3ccccc3OC)CC2)cc1,78*,-10,92,3,0,-78
C=CCn1c2ccccc2c2nnc(SCCN3CCCCC3)nc21,18,-19,96,1,8,-18
CC[n+]1c(/C=C/N(C)c2ccccc2)n(-c2ccccc2)c2ccc(-c3nc4ccccc4s3)cc21,78*,-96,107,x,-4,-78
COc1ccc(NC(=O)C(CC(C)C)NC(=O)C2CCCCC2)c(OC)c1 (configuration not stated),82*,2,91,3,5,-82
COC(=O)[C@H]1C[C@@]2(N3CCCCC3)c3ccccc3N(C(=O)OC(C)(C)C)[C@H]2N1C(=O)OC(C)(C)C,x,x,x,3,x,x
CCN1C(=O)/C(=C2/Sc3ccc(OC)cc3N2C)SC1=Nc1ccc(OC)cc1,58,15,113,0,-2,-58
CCOC(=O)c1cc(-c2ccc(C#N)cc2)nc2c1c(C)nn2CCC#N,63,4,104,0,4,-63
COc1ccc(-c2nnc(SCC(=O)NN=C(C)c3cccc4ccccc34)n2-c2ccccc2)cc1,x,x,x,-3,x,x
Cc1cccc(Nc2nc(-c3ccccc3)c(C(=O)Nc3cccnc3)s2)c1,68,-4,99,2,51*,-68
C[C@@H]1CCN(C2CC2)S(=O)(=O)c2ccc(N3CCC[C@H]3C)cc2O1,x,x,x,-3,x,x
C[C@@H]1CN([C@@H](C)CO)C(=O)CCCn2cc(nn2)CO[C@H]1CN(C)C(=O)Nc1ccc(F)cc1,x,x,x,-2,x,x
SMILES,SR-BI DiI inh,Hep lipid drop,Yeast superoxide,SMARCA2 act,AHR activator,SR-BI DiI-HDL act
Cc1nn(-c2ccccc2)c(C)c1/C=N\N1CCN(Cc2ccccc2Cl)CC1,x,x,x,-4,x,x
CCCOc1ccc(-c2c(C(=O)N/N=C/c3ccccc3)nnn2-c2nonc2N)cc1,77*,37,94,-5,1,-77
CCN(CC)CCCNC(=O)c1cc2cc(Cl)ccc2nc1N,x,x,x,2,x,x
COc1ccc(NC(=O)Nc2ccc3c(c2)OCO3)c(C)c1,-19,-8,113,2,67*,19
COc1cc(C#Cc2c(-c3cncn3C)n(C)c3ccc(-c4ccc(OC)nc4)cc23)cc(OC)c1,-29,x,114,2,60*,29
Cc1ccc(N=Cc2nc(-c3ccc(C)cc3)oc2O)cc1,-6,3,x,0,x,6
CC(C)(C(=O)O)c1ccc([C@H](O)CCCN2CCC(C(O)(c3ccccc3)c3ccccc3)CC2)cc1,-2,-2,104,-2,-3,2
COc1ccc(C(=O)N/C(=C\c2cn(C)c3ccccc23)C(=O)NCCCn2ccnc2)cc1,-17,0,100,-1,-1,17
